Assay outcomes: PubChem, The Scripps Research Institute Molecular Screening Center
This is a sample that favours compounds with a hit; in the whole collection about 1.6% have one here.
mABHD4 FP: ABHD4 (mouse) inhibition, primary FP screen; Q8VD66; purified mABHD4, FP-Rh probe fluorescence polarization; inhibition, % at 8.92 µM; 0.54% of 370,000 active; AID 720543;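 active means inhibition exceeding the mean over every tested compound plus 3 SD, cut at about 30% in these data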
Target sequence (Q8VD66 whole entry, looked up): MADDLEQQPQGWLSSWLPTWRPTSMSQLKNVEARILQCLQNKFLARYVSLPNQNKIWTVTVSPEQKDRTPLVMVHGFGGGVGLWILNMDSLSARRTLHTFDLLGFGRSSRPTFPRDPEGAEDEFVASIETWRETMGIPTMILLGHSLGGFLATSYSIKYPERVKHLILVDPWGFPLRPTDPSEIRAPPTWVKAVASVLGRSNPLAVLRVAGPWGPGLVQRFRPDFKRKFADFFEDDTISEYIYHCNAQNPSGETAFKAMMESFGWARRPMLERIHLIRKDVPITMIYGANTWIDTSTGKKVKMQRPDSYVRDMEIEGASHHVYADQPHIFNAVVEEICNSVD
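Assay system: mABHD4 protein; medium: HEPES pH 7.0, NaCl, Pluronic buffer; dosing: 8.92 µM, single dose; schedule: 45 min + 60 min at 25 °C; signal: FP readout, ex 525 nm / em 598 nm; read-out: normalized percent inhibition of probe labeling; repeats: single replicate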
TCR CD3 inh: inhibitors of human TCR-CD3 interaction; AID 651800; 0.37% of 360,000 active; TAMRA-labeled TCR probe fluorescence, biochemical; inhibition, % at 9.4 µM;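 further: recombinant mutant TCR 2C K166C tagged with TAMRA read by polarization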
DAGLB inhibitor: blocks human DAGLB lipase activity; Q8NCG7; 0.059% of 340,000 active; inhibition, % at 5.17 µM; AID 504411; HEK293T DAGLB membrane lysate, EnzChek fluorogenic substrate; in the data active means inhibition above about 34%
SIAE primary: blocks human sialic acid acetylesterase. 0.69% of 370,000 active. inhibition, % at 9.66 µM. SIAE FP-Rh probe binding, fluorescence polarization. AID 1053197;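 active means inhibition above a cutoff: mean of compounds within the control limits plus 3 SD of those, cut at about 17% in these data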
HTRA1 inhibitor: HTRA1 (human) protease inhibition. Q92743. recombinant HTRA1, FP-rhodamine activity-based probe, fluorescence polarization. inhibition, % at 5.96 µM. 0.5% of 340,000 active; in the data active means inhibition above about 36%
HTRA1 inh conf: confirmation of human HTRA1 inhibitors. shares compounds with HTRA1 inhibitor. recombinant HTRA1, FP-rhodamine activity-based probe, fluorescence polarization. inhibition, % at 5.96 µM. 66% of 1,600 active. AID 540248;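 active means mean inhibition over three repeats above a set limit taken from the earlier primary screen, cut at about 37% in these data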;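 further: inhibitors block probe binding so polarization drops and inhibition rises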
BSA TAMRA ctr: interferes with TAMRA-BSA probe, flagging TCR-CD3 hits; shares compounds with TCR CD3 inh; TAMRA-labeled BSA probe fluorescence counterscreen; inhibition, % at 9.4 µM; 10% of 1,200 active; AID 652035; in the data active means inhibition above about 23%
TCR-CD3 conf: confirmation of human TCR-CD3 interaction inhibitors; shares compounds with TCR CD3 inh; TAMRA-labeled TCR probe fluorescence binding assay; inhibition, % at 9.4 µM; 48% of 1,200 active
mABHD4 conf: confirmation of mouse ABHD4 inhibitors; shares compounds with mABHD4 FP; 55% of 1,800 active; inhibition, % at 8.92 µM; purified mABHD4, FP-Rh probe fluorescence polarization; AID 720658;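 active means mean inhibition across replicates above the hit cutoff set in the primary screen, cut at about 30% in these data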
Hits are given with their value; - = inactive; . = not tested or not shown; + = active, no number. Unless noted, no stated cut-off is given here; in the data, active means inhibition above about 19%; inactive means the rest.

SMILES	mABHD4 FP	TCR CD3 inh	DAGLB inhibitor	SIAE primary	HTRA1 inhibitor	HTRA1 inh conf	mABHD4 conf	others
C[C@H](O)[C@@H]1C(=O)N2CCc3c([nH]c4cccc(-c5ccccc5)c34)[C@@H]2C[C@@H]1N(C)C(=O)OCc1ccccc1	-	21	.	-	.	.	.	BSA TAMRA ctr=-;TCR-CD3 conf=-
C=CCn1c(SCC(=O)c2ccc(O)c(O)c2)nnc1-c1ccc(C)cc1	34	-	-	-	60	66	-
Cc1ccc(/C=C2/SC(=S)N(CCCC(=O)Nc3ccc(O)cc3)C2=O)cc1	-	-	-	-	-	.	.
Cc1ccc(/C=C2\SC(=S)N(CCCC(=O)NNC(=O)c3ccccc3O)C2=O)cc1	-	33	-	-	37	53	.	BSA TAMRA ctr=-;TCR-CD3 conf=22
COC(=O)C1CN(Cc2ccc(OC)cc2)CCS(=O)(=O)N1Cc1cn(CCOC(C)=O)nn1 (stereo not drawn)	-	.	.	-	.	.	.
C[C@H](O)[C@@H]1CN2CCc3c([nH]c4c(-c5ccc6c(c5)OCO6)cccc34)[C@@H]2C[C@@H]1N(C)C(=O)c1ccccc1F	-	.	.	-	.	.	.
O=C(Cc1nnc(NC(=O)c2ccccc2)s1)N/N=C\c1ccc(O)c(O)c1	-	34	-	-	43	48	.	BSA TAMRA ctr=-;TCR-CD3 conf=33
C=CCn1c(SCC(=O)c2ccc(O)c(O)c2)nnc1-c1ccc(OC)cc1	38	-	-	-	56	79	-
Brc1ccc(-c2csc(N3CCC(c4nn[nH]n4)CC3)n2)cc1	-	.	.	-	.	.	.
O=C(N/N=C/C=C\c1ccccc1[N+](=O)[O-])c1ccncc1	-	-	-	-	-	.	.
C/C(=N\NC(=O)c1ccc(-c2ccccc2)cc1)C1C(=O)c2ccccc2C1=O	-	29	-	-	36	58	.	BSA TAMRA ctr=-;TCR-CD3 conf=38
O=C(CSc1nc2ccccc2c(=O)[nH]1)c1ccc(O)c(O)c1	34	32	-	-	43	43	.	BSA TAMRA ctr=-;TCR-CD3 conf=34
O=C(Nc1ccc(Cl)cc1)C1CCCN1S(=O)(=O)c1cccc2cccnc12 (stereo not drawn)	-	.	.	-	.	.	.
Cc1cc(C)c(C)c(N=Nc2nc3ccccc3n2C)c1C	40	-	-	-	37	43	55
O=C(N/N=C/c1ccc(O)c(O)c1)N/N=C/c1ccc(O)c(O)c1	-	65	-	-	38	-	.	BSA TAMRA ctr=-;TCR-CD3 conf=81
COCCCNc1c2c3c(cccc3[nH]c1=O)C(=O)c1ccccc1-2	109	172	-	-	126	120	178	BSA TAMRA ctr=+;TCR-CD3 conf=185
O=C(NNC(=S)NC(=O)c1cccs1)c1ccc(O)cc1	-	26	-	-	-	.	.	BSA TAMRA ctr=-;TCR-CD3 conf=23
C[C@@H]1CCCN1c1cccc2c1S(=O)(=O)N(C1CC1)CCCO2	-	.	.	-	.	.	.
O=C(CCN1C(=O)/C(=C/c2ccccc2Cl)SC1=S)NNC(=O)c1ccccc1O	-	43	-	-	55	70	.	BSA TAMRA ctr=-;TCR-CD3 conf=34
Cc1ccccc1NC(=O)N(C)[C@H]1C[C@H]2c3[nH]c4c(-c5ccccc5)cccc4c3CCN2C[C@H]1[C@H](C)O	-	.	.	-	.	.	.
Cc1cc(SCC(=O)c2ccc(O)c(O)c2)n2nc(C)c(-c3ccccc3)c2n1	-	25	-	-	56	65	.	BSA TAMRA ctr=-;TCR-CD3 conf=48
CC(=O)c1cccc(NC(=S)NC(=O)c2ccccc2)c1	-	-	-	-	-	.	.
O=C(CSc1ccc(-c2ccccn2)nn1)Nc1ccc(F)cc1F	-	-	-	-	-	.	.
Cc1cc(N2CCNC[C@H]2C)ccc1N1CCN(Cc2ccccc2)[C@H](C)C1	-	-	.	-	.	.	.
C=CCNC(=S)NNC(=O)c1cccn(Cc2ccc(Cl)cc2Cl)c1=O	-	20	-	-	-	.	.	BSA TAMRA ctr=-;TCR-CD3 conf=-
SMILES	mABHD4 FP	TCR CD3 inh	DAGLB inhibitor	SIAE primary	HTRA1 inhibitor	HTRA1 inh conf	mABHD4 conf	others
N#Cc1cccc(S(=O)(=O)NCC(=O)NCCCc2ccccc2)c1	-	-	-	-	-	.	.
CC1=Nc2cccc3cccc(c23)N1	-	39	-	-	42	-	.	BSA TAMRA ctr=45;TCR-CD3 conf=23
NC(=O)[C@H]1CC2(CC(c3cccc(NC(=O)COc4ccc(Cl)cc4)c3)=NO2)CN1C(=O)CC(c1ccccc1)c1ccccc1 (stereo partly drawn)	-	54	-	-	-	.	.	BSA TAMRA ctr=-;TCR-CD3 conf=30
O=C1CCCC2=C1C(c1ccc(Br)cc1)c1c([nH]c(=S)[nH]c1=O)N2 (stereo not drawn)	-	-	-	-	-	.	.
COc1ccccc1N=Nc1ccc(O)c2ncccc12	38	-	-	-	81	62	36
COc1ccc(/C=N/Nc2nc(-c3ccc(C)cc3)c(NC(C)=O)s2)cc1OC	-	-	-	-	-	.	.
